From ChEMBL document CHEMBL1124042, “Synthesis and potential antipsychotic activity of 1H-imidazo[1,2-c]pyrazolo[3,4-e]pyrimidines” (J Med Chem, 1988)

Legend:
[1] = molecular target: T1, Adrenergic receptor alpha-2 (Rattus norvegicus, UniProt P22086+P19328+P22909); assay: Displacement of [3H]clonidine from alpha-2 adrenergic receptor in rat brain; type: tissue-based
T1 sequence (P22086 whole entry): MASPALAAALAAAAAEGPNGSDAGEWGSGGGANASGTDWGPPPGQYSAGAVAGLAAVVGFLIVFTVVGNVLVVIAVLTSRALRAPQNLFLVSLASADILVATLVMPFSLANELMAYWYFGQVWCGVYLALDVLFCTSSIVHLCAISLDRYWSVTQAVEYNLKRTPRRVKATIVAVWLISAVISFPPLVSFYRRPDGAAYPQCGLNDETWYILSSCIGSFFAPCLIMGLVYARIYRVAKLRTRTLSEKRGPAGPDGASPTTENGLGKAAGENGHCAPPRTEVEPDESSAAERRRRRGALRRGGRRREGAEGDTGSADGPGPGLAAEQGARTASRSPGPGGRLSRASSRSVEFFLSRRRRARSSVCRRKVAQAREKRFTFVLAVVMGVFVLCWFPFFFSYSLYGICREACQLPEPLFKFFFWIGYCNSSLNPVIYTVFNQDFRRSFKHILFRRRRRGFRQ
T1 sequence (P19328 whole entry): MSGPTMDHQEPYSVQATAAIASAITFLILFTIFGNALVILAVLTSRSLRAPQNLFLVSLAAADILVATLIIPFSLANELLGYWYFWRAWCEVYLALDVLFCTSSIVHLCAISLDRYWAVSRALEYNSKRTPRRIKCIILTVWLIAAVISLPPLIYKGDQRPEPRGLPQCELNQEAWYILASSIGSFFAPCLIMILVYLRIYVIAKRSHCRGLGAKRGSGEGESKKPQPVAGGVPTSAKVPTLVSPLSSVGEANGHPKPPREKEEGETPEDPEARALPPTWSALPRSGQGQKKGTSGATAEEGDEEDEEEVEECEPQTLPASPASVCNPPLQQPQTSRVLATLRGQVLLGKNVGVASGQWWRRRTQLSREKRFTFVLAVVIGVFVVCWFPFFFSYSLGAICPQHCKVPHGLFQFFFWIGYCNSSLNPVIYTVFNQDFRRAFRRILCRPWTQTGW
T1 sequence (P22909 whole entry): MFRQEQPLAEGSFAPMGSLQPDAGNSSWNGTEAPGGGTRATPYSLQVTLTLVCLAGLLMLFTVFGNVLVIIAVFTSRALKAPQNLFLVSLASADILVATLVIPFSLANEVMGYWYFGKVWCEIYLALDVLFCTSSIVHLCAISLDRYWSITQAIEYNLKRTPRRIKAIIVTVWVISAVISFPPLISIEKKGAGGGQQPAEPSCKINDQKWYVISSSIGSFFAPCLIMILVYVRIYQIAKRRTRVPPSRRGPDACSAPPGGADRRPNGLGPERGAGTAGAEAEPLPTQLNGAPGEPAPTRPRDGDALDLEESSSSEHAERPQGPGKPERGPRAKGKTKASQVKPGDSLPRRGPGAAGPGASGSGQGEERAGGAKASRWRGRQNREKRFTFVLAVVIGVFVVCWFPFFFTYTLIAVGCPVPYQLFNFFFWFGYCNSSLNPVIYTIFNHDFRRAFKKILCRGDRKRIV
Method in brief: (§1)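 Rat brain radioligand displacement binding. IC50 values (μM) were derived by nonlinear regression from four or five concentrations of compound.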

Rattus norvegicus [2] = assay: Inhibition of self-stimulation in rats after the compound administered through perorally; type: functional; conditions: po
Method in brief: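 Suppression of high base line self-stimulation in rats after oral dosing. Read-out is ED50 in mg/kg.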

Rattus norvegicus [3] = assay: Inhibition of Sidman avoidance in rats after peroral administration; type: functional; conditions: po
Method in brief: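 Continuous (Sidman) avoidance responding in rats with oral dosing. At least three doses per drug, four animals per dose. ED50 reported ± SEM.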

[4] = Displacement of [3H]flunitrazepam from GABA-A benzodiazepine receptor of rat brain; method in brief: as §1
[5] = molecular target: Voltage-gated L-type calcium channel (Rattus norvegicus, UniProt P22002+Q02485+P27732); assay: Displacement of [3H]nitrendipine from L-type [Ca2+] channel of rat brain; type: tissue-based
Mus musculus [6] = assay: Inhibition of induction of ataxia in mouse after intraperitoneal administration; type: functional; conditions: ip
[7] = molecular target: Serotonin 1 (5-HT1) receptor (Rattus norvegicus, UniProt P28564+P30940+P19327+P28565); assay: Displacement of [3H]5-HT from serotonin-1 neurotransmitter receptor in rat brain; type: tissue-based; method in brief: as §1
Rattus norvegicus [8] = assay: Inhibition of locomotion in rats after the compound administered through perorally; type: functional; conditions: po
Method in brief: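 Oral dosing in rats, with spontaneous locomotor activity scored alongside ataxia. ED50 reported ± SEM.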

[9] = molecular target: Serotonin 2 (5-HT2) receptor (Rattus norvegicus, UniProt P30994+P08909+P14842); assay: Displacement of [3H]spiroperidol from 5-hydroxytryptamine 2 receptor in rat brain; type: tissue-based; method in brief: as §1
D(1A) dopamine receptor = D(1A) dopamine receptor (Rattus norvegicus, UniProt P18901); assay: Displacement of [3H]cis-flupenthixol from Dopamine receptor D1 in rat brain; type: tissue-based
Sequence of D(1A) dopamine receptor (P18901 whole entry): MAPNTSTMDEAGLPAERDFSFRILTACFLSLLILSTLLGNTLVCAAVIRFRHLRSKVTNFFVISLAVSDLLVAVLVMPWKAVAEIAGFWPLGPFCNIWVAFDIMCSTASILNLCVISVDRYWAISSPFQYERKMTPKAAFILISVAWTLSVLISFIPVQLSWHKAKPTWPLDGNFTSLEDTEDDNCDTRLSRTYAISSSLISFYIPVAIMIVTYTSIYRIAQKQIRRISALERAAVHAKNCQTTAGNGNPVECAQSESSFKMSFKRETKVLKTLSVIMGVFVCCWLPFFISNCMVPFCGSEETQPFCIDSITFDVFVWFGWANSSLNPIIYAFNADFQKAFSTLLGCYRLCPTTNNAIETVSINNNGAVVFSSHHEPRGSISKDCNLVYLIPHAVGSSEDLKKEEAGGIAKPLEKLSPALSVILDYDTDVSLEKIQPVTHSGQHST

[10] = molecular target: Beta-2 adrenergic receptor (Rattus norvegicus, UniProt P10608); assay: Displacement of [3H]DHA (Dihydroalprenolol) from beta-2 adrenergic receptor in rat brain; type: tissue-based; method in brief: as §1
Sequence of Beta-2 adrenergic receptor (P10608 whole entry): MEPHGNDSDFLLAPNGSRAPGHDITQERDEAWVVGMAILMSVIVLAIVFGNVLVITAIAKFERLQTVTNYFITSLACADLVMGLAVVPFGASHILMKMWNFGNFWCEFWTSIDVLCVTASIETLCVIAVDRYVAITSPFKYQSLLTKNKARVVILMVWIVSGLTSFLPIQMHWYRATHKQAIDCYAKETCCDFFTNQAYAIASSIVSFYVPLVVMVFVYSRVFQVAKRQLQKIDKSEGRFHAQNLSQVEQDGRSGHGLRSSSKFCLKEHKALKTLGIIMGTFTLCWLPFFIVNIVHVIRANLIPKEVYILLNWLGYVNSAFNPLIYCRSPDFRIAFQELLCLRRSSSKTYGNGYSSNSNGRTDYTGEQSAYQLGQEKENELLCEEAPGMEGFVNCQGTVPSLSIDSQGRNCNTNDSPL

[11] = molecular target: Muscarinic acetylcholine receptor; assay: Displacement of [3H]quinuclidinyl benzilate(QNB) from Muscarinic acetylcholine receptor in rat brain; type: tissue-based; method in brief: as §1
D(2) dopamine receptor = D(2) dopamine receptor (Rattus norvegicus, UniProt P61169); assay: Displacement of [3H]haloperidol from Dopamine receptor D2 in rat brain; type: tissue-based
Sequence of D(2) dopamine receptor (P61169 whole entry): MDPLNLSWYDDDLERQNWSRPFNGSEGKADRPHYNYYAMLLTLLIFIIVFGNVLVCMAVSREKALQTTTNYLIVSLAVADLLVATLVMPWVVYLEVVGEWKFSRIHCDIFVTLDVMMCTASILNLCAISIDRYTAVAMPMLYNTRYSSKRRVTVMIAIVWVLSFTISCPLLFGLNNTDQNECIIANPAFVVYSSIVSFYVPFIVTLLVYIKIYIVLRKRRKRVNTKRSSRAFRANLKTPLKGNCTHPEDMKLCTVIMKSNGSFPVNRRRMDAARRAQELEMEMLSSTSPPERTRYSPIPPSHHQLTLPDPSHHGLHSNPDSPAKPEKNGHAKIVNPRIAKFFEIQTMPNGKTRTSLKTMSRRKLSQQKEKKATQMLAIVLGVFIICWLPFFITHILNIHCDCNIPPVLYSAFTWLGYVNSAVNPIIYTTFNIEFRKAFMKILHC

Mus musculus [12] = assay: Inhibition of locomotor activity in mouse after intraperitoneal administration; type: functional; conditions: Mus musculus, ip; read-out: ED50

CCC1CN2C(C)=Nc3c(C)nn(C)c3C2=N1 (centres undefined)
IC50 [1]: > 10 µM | ED50 (Rattus norvegicus [2]): 10.8 mg/kg | ED50 (Rattus norvegicus [3]): 19.2 mg/kg | IC50 [4]: > 1 µM | IC50 [5]: > 10 µM | ED50 (Mus musculus [6]): > 100 mg/kg | IC50 [7]: > 10 µM | ED50 (Rattus norvegicus [8]): 15.5 mg/kg | IC50 [9]: > 10 µM | IC50 (D(1A) dopamine receptor): > 10 µM | IC50 [10]: > 10 µM | IC50 [11]: > 10 µM | IC50 (D(2) dopamine receptor): > 10 µM | ED50 (Mus musculus [12]): 23.7 mg/kg
